Screens as filed in PubChem.
STAT3 act: IL-6 driven STAT3 reporter potentiators, primary screen, U3A cells, luciferase, luminescence, MLSCN library | IL-6 STAT3-luciferase reporter; 100% = signal with IL-6 EC80 alone | activation (% of control), % at 5.6 µM | 190,000 compounds, 0.91% hits | AID 871, 2007;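 active means activation above the screen-wide mean of compound activation plus 3 SD, cut at about 130% in these data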;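 further: 0% = background luminescence of wells with medium and substrate only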
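Detection: reporter luminescence signal / Assay system: STAT1-lacking human U3A cells, STAT3 luciferase reporter / Incubation: compound pre-incubation 1 h before IL-6, then 6 h stimulation at 37 °C / Control set: IL-6-only high control / Read-out: % activation relative to IL-6 control / Probe or stimulus: Interleukin-6, 33 ng/mL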
STAT3 inh: IL-6 driven STAT3 reporter inhibitors, primary screen, U3A cells, luciferase, luminescence, MLSCN library. IL-6 STAT3-luciferase reporter; host cell line lacks STAT1. inhibition, % at 5.5 µM. 190,000 compounds, 0.89% hits;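 active means inhibition above the mean inhibition across all screened compounds plus 3 SD, cut at about 44% in these data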;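 further: 0% = DMSO only wells and 100% = 100 µM nifuroxazide control wells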
b-catenin transl: modulators of beta-catenin nuclear translocation, primary screen, imaging, HeLa cells, immunofluorescence, high-content | 190,000 compounds, 0.3% hits | nuclear translocation activity, % at 5 µM;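 active means nuclear translocation activity above 50% at 5 µM, with a well cell count of 50 or more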;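 further: per-cell ratio of nuclear to cytoplasmic median beta-catenin stain intensity; plate controls were DMSO negative control for no effect and GSK-3 inhibitor IX positive control for full effect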
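assay system = human HeLa cells, endogenous beta-catenin | times = compound treatment 24 h, 37°C, 5% CO2 | detection = Anti-beta-catenin immunofluorescence on PFA-fixed, Triton-permeabilized cells, DAPI nuclei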
STAT1 blocker: STAT1 signaling inhibitors, primary screen, cell-based, HTS, luciferase reporter | 200,000 compounds, 0.35% hits | NIH 3T3 STAT1-luciferase reporter, IFN-gamma, luminescence | inhibition, % at 5.5 µM;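 active means inhibition above a set limit, the mean inhibition across all tested compounds plus 3 SD, cut at about 34% in these data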;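 further: 0% = IFN-gamma with DMSO and 100% = IFN-gamma with 300 µM nifuroxazide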
MT stabilizer: microtubule stabilizers in HeLa cells, primary screen, imaging, high-content imaging | % tubulin-high responders, % at 10 µM | HeLa tubulin immunostaining HCS, 24 h; share of cells brighter than vehicle mean+2SD | 200,000 compounds, 0.83% hits | AID 2205, 2009;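 active means plate Z-score above 3 for both tubulin-high and condensed-nucleus cell shares, with cell loss under 80%, at 10 µM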;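 further: anti alpha tubulin signal scored within the nucleus-defined area of each cell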
* hit, by the source's call. A selection: hits, their analogues and other compounds. The true share with any hit is near 2.4%.

Screening O=c1[nH]cnc(O)c1C(c1ccc2c(c1)OCO2)c1c(O)nc[nH]c1=O returned STAT3 act 112, STAT3 inh -14, b-catenin transl -5, STAT1 blocker -9 and MT stabilizer 4.
Screening CCN(CC)CC(=O)Nc1ccc2c(c1)N(C(=O)CN(CC)CC)c1ccccc1CC2 returned STAT3 act 106, STAT3 inh 0, b-catenin transl -4, STAT1 blocker 4 and MT stabilizer 2.
`N#CC(C#N)=C(Nc1ccc(F)cc1)SCc1cccc(F)c1` gave STAT3 act 52, STAT3 inh 59*, b-catenin transl -4, STAT1 blocker 49* and MT stabilizer 2.
Screening C=C(C)COc1ccc(-c2[nH]ncc2-c2ccccc2OC)c(O)c1 returned STAT3 act 100, STAT3 inh 8, b-catenin transl -3, STAT1 blocker 0 and MT stabilizer 29*.
For CC(C)c1csc(CN2CCC(N3CCC(C(=O)NCC4CCCO4)CC3)CC2)n1 (stereo unspecified) the results were STAT3 act 102, STAT3 inh 3, b-catenin transl 2, STAT1 blocker 0 and MT stabilizer 2.
Screening Cc1csc2c(=O)n(CCO)c(=O)[nH]c12 returned b-catenin transl 0.
C=CCOc1c(Cl)cc(CNc2ccc(N(C)C)cc2)cc1OC was read as STAT3 act 118, STAT3 inh -9, b-catenin transl 4, STAT1 blocker -41 and MT stabilizer 32*.
`O=C(Nc1ccn(Cc2ccc(Cl)cc2)n1)c1ccc2c(c1)OCO2` gave STAT3 act 99, STAT3 inh 3, b-catenin transl -4, STAT1 blocker 2 and MT stabilizer 3.
COc1ccc(-c2coc3cc4oc(=O)c5ccccc5c4cc23)cc1F was read as STAT3 act 111, STAT3 inh -9, b-catenin transl 141*, STAT1 blocker 0 and MT stabilizer 12.
For Cn1cc(C(=O)C(=O)N2CCCc3ccccc32)c2ccccc21 the results were STAT3 act 87, STAT3 inh 23, b-catenin transl 1, STAT1 blocker 6 and MT stabilizer 12*.
Cc1ccc(C(=O)c2cc([N+](=O)[O-])ccc2N2CCOCC2)cc1C was read as STAT3 act 122, STAT3 inh -22, b-catenin transl 10, STAT1 blocker -11 and MT stabilizer 20*.
For COc1ccc(/C=N/NC(=O)CCn2c3ccccc3c3ccccc32)cc1O the results were STAT3 act 114, STAT3 inh -5, b-catenin transl 53*, STAT1 blocker -4 and MT stabilizer 18*.
COc1cccc(C(=O)Nc2nc3ccccc3[nH]2)c1 was read as STAT3 act 29, STAT3 inh 86*, STAT1 blocker 44* and MT stabilizer 3.
For COc1ccc(NC(=O)C2=C(C)Nc3nc(CCCO)nn3C2c2ccc(OC)c(OC)c2)cc1 (stereo unspecified) the results were STAT3 act 95, STAT3 inh 11, b-catenin transl 2, STAT1 blocker -9 and MT stabilizer 2.
O=C(COC(=O)c1ccc2[nH]c3c(c2c1)CCCC3)Nc1ccccc1Cl was read as STAT3 act 107, STAT3 inh -3, b-catenin transl -3, STAT1 blocker -16 and MT stabilizer 2.
O=C(Nc1ccc(Cl)cc1)/C(=C/c1ccc([N+](=O)[O-])cc1)c1nc2ccccc2s1 was read as STAT3 act 119, STAT3 inh -16, b-catenin transl -3, STAT1 blocker -18 and MT stabilizer 36*.
Cc1ccc(NC(=O)COC(=O)CNC(=O)c2ccco2)cc1 was read as STAT3 act 99, STAT3 inh 2, b-catenin transl -1, STAT1 blocker -2 and MT stabilizer 3.
Screening COc1ccc(-c2[nH]c(-c3ccc(C)cc3)nc2SCC(=O)Nc2nccs2)cc1 returned STAT3 act 104, STAT3 inh -3, b-catenin transl 0, STAT1 blocker 5 and MT stabilizer 4.
Screening Cc1c(C(=O)Nc2nc3ccccc3[nH]2)oc2ccccc12 returned STAT3 act 145*, STAT3 inh -58, b-catenin transl -5, STAT1 blocker -66 and MT stabilizer 3.
Screening O=C(COc1ccccc1F)NCc1ccc(-n2cccc2)cc1 returned STAT3 act 103, STAT3 inh 0, b-catenin transl 0, STAT1 blocker -3 and MT stabilizer 3.
Screening COCc1ccc(C(=O)N2CCCC(CCC(=O)NCc3ccccc3F)C2)o1 (stereo unspecified) returned STAT3 act 111, STAT3 inh -8, b-catenin transl 41, STAT1 blocker 2 and MT stabilizer 24*.
For Cc1cccc(N2CCN(C(=O)c3ccc(CS(=O)(=O)c4ccccc4C)o3)CC2C)c1 (stereo unspecified) the results were STAT3 act 98, STAT3 inh 7, b-catenin transl 109*, STAT1 blocker 0 and MT stabilizer 19*.
`O=C(CCNC(=O)c1ccccc1)Nc1cccnc1` gave STAT3 act 95, STAT3 inh 11, b-catenin transl -2, STAT1 blocker -4 and MT stabilizer 2.
O=C1/C(=C\c2cccs2)Sc2ccc3ccccc3c21 was read as STAT3 act 180*, STAT3 inh -94, b-catenin transl 1, STAT1 blocker -6 and MT stabilizer 5.
`Cc1ccc(N2C(=O)CC(c3c[nH]c4ccccc34)C2=O)cc1` (stereo unspecified) gave STAT3 act 96, STAT3 inh 6, b-catenin transl -1, STAT1 blocker 3 and MT stabilizer 1.
Screening Cc1ccc(S(=O)(=O)Cc2ccc(C(=O)N3CCN(c4cc(C)ccc4C)CC3)o2)cc1 returned STAT3 act 96, STAT3 inh 12, b-catenin transl -3, STAT1 blocker 0 and MT stabilizer 29*.
Screening CCCCOc1[nH]c2nc(-c3ccco3)n(Cc3ccco3)c(=N)c2c1C#N returned STAT3 act 79, STAT3 inh 31, b-catenin transl 1, STAT1 blocker -3 and MT stabilizer 1.
Screening COc1ccc(N2C(N)=C(C#N)C(c3cccnc3)C3=C2CC(C)(C)CC3=O)cc1 (stereo unspecified) returned STAT3 act 104, STAT3 inh -1, b-catenin transl 2, STAT1 blocker -1 and MT stabilizer 50*.
Screening COC(=O)c1ccc(Cl)c(NC(=O)c2ccc(-c3ccccc3)cc2)c1 returned STAT3 act 136*, STAT3 inh -31, b-catenin transl -2, STAT1 blocker -1 and MT stabilizer 3.
CCn1c2ccccc2c2cc(Nc3cc(C)nc4ncnn34)ccc21 was read as STAT3 act 136*, STAT3 inh -43, b-catenin transl 94*, STAT1 blocker -2 and MT stabilizer 10.
`Cn1cc(C(=O)Nc2ccc3c(c2)CCC3)cn1` gave STAT3 act 102, STAT3 inh -4, b-catenin transl -2, STAT1 blocker -12 and MT stabilizer 3.
